Data taken from ChEMBL document CHEMBL1128719, “The synthesis, structure-activity, and structure-side effect relationships of a series of 8-alkoxy- and 5-amino-8-alkoxyquinolone antibacterial agents” (J Med Chem, 1995).
In brackets after ≈: the same amount, converted by molar mass.

Legend:
[1] = tested on: V79; test: Clonogenic cytotoxicity against Chinese hamster V-79 cells; format: functional, cell-based; settings: Cricetulus griseus
Procedure, shortened: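 Chinese hamster V-79 cells grown overnight, then exposed to drug 3 h at 37 °C; drug medium replaced with fresh medium, cells incubated 5 days and scored for colony formation. IC50 (μg/mL) taken as concentration inhibiting colony formation by 50% versus control.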

[2] = tested on: Clostridioides difficile; test: (§1) In vitro antibacterial activity was tested for Clostridium diff CD1-1; format: functional
[3] = tested on: Bacteroides fragilis; test: In vitro antibacterial activity against Bacteroides fragilis BFA; format: functional
Procedure, shortened: (§2)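 Microtitration (microdilution) MIC determination in μg/mL against a panel of Gram-positive, Gram-negative and anaerobic organisms. Values come from duplicate or triplicate experiments and are stated accurate to ±50%.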

[4] = tested on: Peptoniphilus asaccharolyticus; test: In vitro antibacterial activity was tested for Pepto asac PA 3-1; format: functional; procedure, shortened: as §2
[5] = tested on: Clostridium perfringens; test: In vitro antibacterial activity against Clostridium perfringens CP 3-1; format: functional
[6] = organism: Mus musculus; test: (§3) Phototoxic skin reaction in depilated female CD-1 mice; format: toxicity, organism-based; settings: in vivo
Procedure, shortened: (§4)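 Female CD-1 mice, depilated, given a single oral or subcutaneous dose. UVA (320–400 nm) exposure for 3 h, starting 1 h post-dose. Initial doses were 30, 100 and 300 mg/kg. PTD50 (dose giving phototoxic skin reaction in 50% of mice) derived by probit method. First day of positive reaction and no-effect dose taken from raw data.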

[7] = tested on: Cutibacterium acnes; test: In vitro antibacterial activity was tested for Propion acnes PA5-1; format: functional; procedure, shortened: as §2
[8] = tested on: Enterobacter cloacae; test: In vitro antibacterial activity was tested for Enterobacter cloacae HA2646; format: functional
[9] = tested on: Staphylococcus aureus; test: In vitro antibacterial activity was tested for Staphylococcus aureus H228; format: functional; procedure, shortened: as §2
[10] = tested on: Providencia rettgeri; test: In vitro antibacterial activity was tested for Providencia rettgeri H1771; format: functional; procedure, shortened: as §2
[11] = tested on: Enterococcus faecalis; test: In vitro antibacterial activity was tested for Streptococcus faecalis MGH-2; format: functional; procedure, shortened: as §2
[12] = tested on: Escherichia coli; test: In vitro antibacterial activity was tested for Escherichia coli Vogel; format: functional; procedure, shortened: as §2
[13] = tested on: Staphylococcus aureus; test: In vitro antibacterial activity was tested for Staphylococcus aureus UC-76; format: functional; procedure, shortened: as §2
[14] = tested on: Klebsiella pneumoniae; test: In vitro antibacterial activity was tested for Klebsiella pneumoniae MGH-2; format: functional; procedure, shortened: as §2
[15] = tested on: Streptococcus pyogenes; test: In vitro antibacterial activity was tested for Streptococcus pyogenes C203; format: functional; procedure, shortened: as §2
[16] = tested on: Escherichia coli; test: In vitro antibacterial activity was tested for Escherichia coli H560; format: functional; procedure, shortened: as §2
[17] = tested on: Pseudomonas aeruginosa; test: In vitro antibacterial activity was tested for Pseudomonas aeruginosa UI-18; format: functional; procedure, shortened: as §2
[18] = tested on: Streptococcus pneumoniae; test: In vitro antibacterial activity was tested for Streptococcus pneumoniae SV-1; format: functional; procedure, shortened: as §2
[19] = organism: Mus musculus; test: as §3; format: functional; procedure, shortened: as §4
[20] = tested on: Clostridioides difficile; test: as §1; format: functional; procedure, shortened: as §2; remark: listed apart in the source

SMILES | IC50 [1] | MIC [2] | MIC [3] | MIC [4] | MIC [5] | PTD50 [6] | MIC [7] | MIC [8] | MIC [9] | MIC [10] | MIC [11] | MIC [12] | MIC [13] | MIC [14] | MIC [15] | MIC [16] | MIC [17] | MIC [18] | No effect dose [19] | MIC [20]
C[C@@H]1CN(c2cc3c(cc2F)c(=O)c(C(=O)O)cn3C2CC2)C[C@H](C)N1 | > 500 µg/mL | 6.3 µg/mL (≈ 17.5 µM) | 1.6 µg/mL (≈ 4.45 µM) | 0.4 µg/mL (≈ 1.11 µM) | 0.2 µg/mL (≈ 0.556 µM) | < 100 mg | 0.8 µg/mL (≈ 2.23 µM) | – | – | – | – | – | – | – | – | – | – | – | – | –
NCC1CCCN(c2nc3c(cc2F)c(=O)c(C(=O)O)cn3C2CC2)C1 (stereo unspecified) | 290 µg/mL (≈ 805 µM) | – | – | – | – | – | – | 0.4 µg/mL (≈ 1.11 µM) | 1.6 µg/mL (≈ 4.44 µM) | 1.6 µg/mL (≈ 4.44 µM) | 0.4 µg/mL (≈ 1.11 µM) | 0.4 µg/mL (≈ 1.11 µM) | 0.2 µg/mL (≈ 0.555 µM) | 0.8 µg/mL (≈ 2.22 µM) | 0.2 µg/mL (≈ 0.555 µM) | 0.4 µg/mL (≈ 1.11 µM) | 6.3 µg/mL (≈ 17.5 µM) | 0.2 µg/mL (≈ 0.555 µM) | – | –
NCC1CCCN(c2c(F)cc3c(=O)c(C(=O)O)cn(C4CC4)c3c2F)C1 (stereo unspecified) | 43 µg/mL (≈ 114 µM) | 0.8 µg/mL (≈ 2.12 µM) | 1.6 µg/mL (≈ 4.24 µM) | 0.4 µg/mL (≈ 1.06 µM) | 0.2 µg/mL (≈ 0.53 µM) | – | 0.8 µg/mL (≈ 2.12 µM) | 0.05 µg/mL (≈ 0.132 µM) | 0.1 µg/mL (≈ 0.265 µM) | 0.2 µg/mL (≈ 0.53 µM) | 0.05 µg/mL (≈ 0.132 µM) | 0.05 µg/mL (≈ 0.132 µM) | 0.2 µg/mL (≈ 0.53 µM) | 0.2 µg/mL (≈ 0.53 µM) | 0.013 µg/mL (≈ 0.0344 µM) | 0.05 µg/mL (≈ 0.132 µM) | 0.4 µg/mL (≈ 1.06 µM) | 0.013 µg/mL (≈ 0.0344 µM) | – | –
NCC1CCCN(c2cc3c(cc2F)c(=O)c(C(=O)O)cn3C2CC2)C1 (stereo unspecified) | 220 µg/mL (≈ 612 µM) | – | – | – | – | – | – | 0.4 µg/mL (≈ 1.11 µM) | 0.8 µg/mL (≈ 2.23 µM) | 1.6 µg/mL (≈ 4.45 µM) | 0.2 µg/mL (≈ 0.556 µM) | 0.4 µg/mL (≈ 1.11 µM) | 0.1 µg/mL (≈ 0.278 µM) | 0.8 µg/mL (≈ 2.23 µM) | 0.05 µg/mL (≈ 0.139 µM) | 0.4 µg/mL (≈ 1.11 µM) | 3.1 µg/mL (≈ 8.63 µM) | 0.1 µg/mL (≈ 0.278 µM) | – | –
NCC1CCCN(c2c(F)cc3c(=O)c(C(=O)O)cn(C4CC4)c3c2Cl)C1 (stereo unspecified) | 17 µg/mL (≈ 43.2 µM) | – | – | – | – | – | – | 0.2 µg/mL (≈ 0.508 µM) | 0.025 µg/mL (≈ 0.0635 µM) | 0.2 µg/mL (≈ 0.508 µM) | 0.05 µg/mL (≈ 0.127 µM) | 0.1 µg/mL (≈ 0.254 µM) | 0.003 µg/mL (≈ 0.00762 µM) | 0.2 µg/mL (≈ 0.508 µM) | 0.003 µg/mL (≈ 0.00762 µM) | 0.05 µg/mL (≈ 0.127 µM) | 1.6 µg/mL (≈ 4.06 µM) | 0.003 µg/mL (≈ 0.00762 µM) | – | –
COc1c(N2CC(C)NC(C)C2)c(F)cc2c(=O)c(C(=O)O)cn(C3CC3)c12 (stereo unspecified) | – | 3.1 µg/mL (≈ 7.96 µM) | 0.8 µg/mL (≈ 2.05 µM) | 0.8 µg/mL (≈ 2.05 µM) | 0.4 µg/mL (≈ 1.03 µM) | > 100 mg | 0.4 µg/mL (≈ 1.03 µM) | 0.1 µg/mL (≈ 0.257 µM) | 0.1 µg/mL (≈ 0.257 µM) | 0.8 µg/mL (≈ 2.05 µM) | 0.2 µg/mL (≈ 0.514 µM) | 0.1 µg/mL (≈ 0.257 µM) | 0.05 µg/mL (≈ 0.128 µM) | 0.2 µg/mL (≈ 0.514 µM) | 0.1 µg/mL (≈ 0.257 µM) | 0.05 µg/mL (≈ 0.128 µM) | 3.1 µg/mL (≈ 7.96 µM) | 0.1 µg/mL (≈ 0.257 µM) | 100 mg | –
NC1CCN(c2c(F)cc3c(=O)c(C(=O)O)cn(C4CC4)c3c2F)C1 (stereo unspecified) | – | – | 0.2 µg/mL (≈ 0.573 µM) | 0.4 µg/mL (≈ 1.15 µM) | 0.05 µg/mL (≈ 0.143 µM) | 7.5 mg | 0.2 µg/mL (≈ 0.573 µM) | 0.025 µg/mL (≈ 0.0716 µM) | 0.05 µg/mL (≈ 0.143 µM) | 0.05 µg/mL (≈ 0.143 µM) | 0.05 µg/mL (≈ 0.143 µM) | 0.013 µg/mL (≈ 0.0372 µM) | 0.025 µg/mL (≈ 0.0716 µM) | 0.025 µg/mL (≈ 0.0716 µM) | 0.05 µg/mL (≈ 0.143 µM) | 0.006 µg/mL (≈ 0.0172 µM) | 0.1 µg/mL (≈ 0.286 µM) | 0.05 µg/mL (≈ 0.143 µM) | 3 mg | 0.4 µg/mL (≈ 1.15 µM)
